Assays:
Format in all cases: functional
MCF7 [1] = assay: Growth inhibition of human MCF7 cells after 48 hrs; settings: MCF7, 48 h
Method in brief: (§1)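 NCI ~60-line screen. Cells were grown in RPMI 1640 with 5% FBS and 2 mM L-glutamine and plated at 5000–40000 cells/well. After a 24 h preincubation, five drug concentrations from DMSO stocks were added for 48 h at 37 °C. Cells were TCA-fixed, stained with SRB and read at 515 nm. GI50 was taken from time-zero and control absorbances and reported as pGI50.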

UO-31 = assay: Growth inhibition of human UO31 cells after 48 hrs; settings: UO-31, 48 h
Method in brief: (§2)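 NCI 60-line screen: cells in RPMI 1640 with 5% FBS and 2 mM L-glutamine, plated at 5000–40000 cells/well, grown 24 h (37 °C, 5% CO₂), then exposed to five 10-fold or ½-log dilutions (DMSO stock) for 48 h. Fixed with TCA (final 10% for adherent cells, 16% for suspension cells), then SRB stained with absorbance at 515 nm. GI50 from percentage growth relative to time-zero and control wells.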

PC-3 = assay: Growth inhibition of human PC3 cells after 48 hrs; settings: PC-3, 48 h; method in brief: as §1
M14 = assay: Growth inhibition of human M14 cells after 48 hrs; settings: M14, 48 h; method in brief: as §1
SR = assay: Growth inhibition of human SR cells after 48 hrs; method in brief: as §2
MDA-MB-435 = assay: Growth inhibition of human MDA-MB435 cells after 48 hrs; settings: MDA-MB-435, 48 h; method in brief: as §1
HCT-15 = assay: Growth inhibition of human HCT15 cells after 48 hrs; settings: HCT-15, 48 h; method in brief: as §1
UACC-257 = assay: Growth inhibition of human UACC257 cells after 48 hrs; settings: UACC-257, 48 h; method in brief: as §2
BT-549 = assay: Growth inhibition of human BT549 cells after 48 hrs; settings: BT-549, 48 h; method in brief: as §1
LOX IMVI = assay: Growth inhibition of human LOXIMVI cells after 48 hrs; method in brief: as §1
HOP-92 = assay: Growth inhibition of human HOP92 cells after 48 hrs; settings: HOP-92, 48 h; method in brief: as §1
SF-539 = assay: Growth inhibition of human SF539 cells after 48 hrs; settings: SF-539, 48 h; method in brief: as §1
KM12 = assay: Growth inhibition of human KM12 cells after 48 hrs; settings: KM12, 48 h; method in brief: as §1
MDA-MB-231 = assay: Growth inhibition of human MDA-MB-231 cells after 48 hrs; settings: MDA-MB-231, 48 h; method in brief: as §1
HCT-116 = assay: Growth inhibition of human HCT116 cells after 48 hrs; settings: HCT-116, 48 h; method in brief: as §1
UACC-62 = assay: Growth inhibition of human UACC62 cells after 48 hrs; settings: UACC-62, 48 h; method in brief: as §2
NCI-H322M = assay: Growth inhibition of human NCI-H322M cells after 48 hrs; method in brief: as §1
EKVX = assay: Growth inhibition of human EKVX cells after 48 hrs; method in brief: as §1
HL-60 = assay: Growth inhibition of human HL60 cells after 48 hrs; settings: HL-60, 48 h; method in brief: as §1
SN12C = assay: Growth inhibition of human SN12C cells after 48 hrs; method in brief: as §2
HOP-62 = assay: Growth inhibition of human HOP62 cells after 48 hrs; settings: HOP-62, 48 h; method in brief: as §1
Malme-3M = assay: Growth inhibition of human MALME3M cells after 48 hrs; method in brief: as §1
ACHN = assay: Growth inhibition of human ACHN cells after 48 hrs; method in brief: as §1
HT-29 = assay: Growth inhibition of human HT29 cells after 48 hrs; settings: HT-29, 48 h; method in brief: as §1
K562 = assay: Growth inhibition of human K562 cells after 48 hrs; settings: K562, 48 h; method in brief: as §1
OVCAR-3 = assay: Growth inhibition of human OVCAR-3 cells after 48 hrs; settings: OVCAR-3, 48 h; method in brief: as §1
RXF 393 = assay: Growth inhibition of human RXF393 cells after 48 hrs; settings: RXF 393, 48 h; method in brief: as §1
SF-268 [2] = assay: Growth inhibition of human SF268 cells after 48 hrs; settings: SF-268, 48 h; method in brief: as §1
RPMI-8226 = assay: Growth inhibition of human RPMI8226 cells after 48 hrs; settings: RPMI-8226, 48 h; method in brief: as §1
SK-MEL-2 = assay: Growth inhibition of human SK-MEL2 cells after 48 hrs; settings: SK-MEL-2, 48 h; method in brief: as §1
SW-620 = assay: Growth inhibition of human SW620 cells after 48 hrs; settings: SW-620, 48 h; method in brief: as §2
U-251 = assay: Growth inhibition of human U251 cells after 48 hrs; settings: U-251, 48 h; method in brief: as §2
IGROV-1 = assay: Growth inhibition of human IGROV1 cells after 48 hrs; settings: IGROV-1, 48 h; method in brief: as §1
[3] = Growth inhibition of human HS578T cells after 48 hrs; settings: Hs-578T; method in brief: as §1
TK-10 = assay: Growth inhibition of human TK10 cells after 48 hrs; settings: TK-10, 48 h; method in brief: as §2
NCI/ADR-RES = assay: Growth inhibition of human NCI/ADR-RES cells after 48 hrs; method in brief: as §1
DU-145 = assay: Growth inhibition of human DU145 cells after 48 hrs; settings: DU-145, 48 h; method in brief: as §1
CCRF-CEM = assay: Growth inhibition of human CCRF-CEM cells after 48 hrs; method in brief: as §1
OVCAR-4 = assay: Growth inhibition of human OVCAR4 cells after 48 hrs; settings: OVCAR-4, 48 h; method in brief: as §1
SNB-19 = assay: Growth inhibition of human SNB19 cells after 48 hrs; settings: SNB-19, 48 h; method in brief: as §2
SK-MEL-28 = assay: Growth inhibition of human SK-MEL28 cells after 48 hrs; settings: SK-MEL-28, 48 h; method in brief: as §1
NCI-H522 = assay: Growth inhibition of human NCI-H522 cells after 48 hrs; settings: NCI-H522, 48 h; method in brief: as §1
786-0 = assay: Growth inhibition of human 786-0 cells after 48 hrs; settings: 786-0, 48 h; method in brief: as §1
OVCAR-8 = assay: Growth inhibition of human OVCAR8 cells after 48 hrs; settings: OVCAR-8, 48 h; method in brief: as §1
SK-MEL-5 = assay: Growth inhibition of human SK-MEL5 cells after 48 hrs; settings: SK-MEL-5, 48 h; method in brief: as §1
HCC 2998 = assay: Growth inhibition of human HCC2998 cells after 48 hrs; settings: HCC 2998, 48 h; method in brief: as §1
A498 = assay: Growth inhibition of human A498 cells after 48 hrs; settings: A498, 48 h; method in brief: as §1
A549 = assay: Growth inhibition of human A549 cells after 48 hrs; settings: A549, 48 h; method in brief: as §1
NCI-H226 = assay: Growth inhibition of human NCI-H226 cells after 48 hrs; settings: NCI-H226, 48 h; method in brief: as §1
COLO 205 = assay: Growth inhibition of human COLO205 cells after 48 hrs; settings: COLO 205, 48 h; method in brief: as §1
MOLT-4 = assay: Growth inhibition of human MOLT4 cells after 48 hrs; settings: MOLT-4, 48 h; method in brief: as §1
OVCAR-5 = assay: Growth inhibition of human OVCAR5 cells after 48 hrs; settings: OVCAR-5, 48 h; method in brief: as §1
CAKI-1 = assay: Growth inhibition of human CAKI1 cells after 48 hrs; settings: CAKI-1, 48 h; method in brief: as §1
NCI-H460 [4] = assay: Growth inhibition of human NCI-H460 cells after 48 hrs; settings: NCI-H460, 48 h; method in brief: as §1
SF-295 = assay: Growth inhibition of human SF295 cells after 48 hrs; settings: SF-295, 48 h; method in brief: as §1
SK-OV-3 = assay: Growth inhibition of human SKOV3 cells after 48 hrs; settings: SK-OV-3, 48 h; method in brief: as §2
SNB-75 = assay: Growth inhibition of human SNB75 cells after 48 hrs; settings: SNB-75, 48 h; method in brief: as §2
T47D = assay: Growth inhibition of human T47D cells after 48 hrs; method in brief: as §2
NCI-H23 = assay: Growth inhibition of human NCI-H23 cells after 48 hrs; settings: Homo sapiens, NCI-H23, 48 h; method in brief: as §1
MCF7 [5] = assay: Antitumor activity against human MCF7 cells at 0.1 mM after 48 hrs
Method in brief: (§3)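 Prescreen run under the NCI Developmental Therapeutic Program. Agents were tested at a single concentration of 10^-4 M against a three-line panel (MCF7, NCI-H460, SF-268).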

NCI-H460 [6] = assay: Antitumor activity against human NCI-H460 cells at 0.1 mM after 48 hrs; method in brief: as §3
SF-268 [7] = assay: Antitumor activity against human SF268 cells at 0.1 mM after 48 hrs; method in brief: as §3

COC(=O)C(Cc1c[nH]cn1)NC(=O)CNC(=O)CCCn1c(=O)c2c3ccccc3n(C)c2n2nnc(-c3ccccc3)c12 (stereo not given)
72.4 µM: GI50 (IGROV-1)
> 100 µM: GI50 (MCF7 [1]) | GI50 (UO-31) | GI50 (M14) | GI50 (SR) | GI50 (MDA-MB-435) | GI50 (HCT-15) | GI50 (UACC-257) | GI50 (BT-549) | GI50 (LOX IMVI) | GI50 (HOP-92) | GI50 (SF-539) | GI50 (KM12) | GI50 (MDA-MB-231) | GI50 (HCT-116) | GI50 (UACC-62) | GI50 (NCI-H322M) | GI50 (EKVX) | GI50 (HL-60) | GI50 (SN12C) | GI50 (HOP-62) | GI50 (Malme-3M) | GI50 (ACHN) | GI50 (HT-29) | GI50 (K562) | GI50 (OVCAR-3) | GI50 (RXF 393) | GI50 (SF-268 [2]) | GI50 (RPMI-8226) | GI50 (SK-MEL-2) | GI50 (SW-620) | GI50 (U-251) | GI50 [3] | GI50 (TK-10) | GI50 (NCI/ADR-RES) | GI50 (DU-145) | GI50 (CCRF-CEM) | GI50 (OVCAR-4) | GI50 (SNB-19) | GI50 (SK-MEL-28) | GI50 (NCI-H522) | GI50 (786-0) | GI50 (OVCAR-8) | GI50 (SK-MEL-5) | GI50 (HCC 2998) | GI50 (A498) | GI50 (A549) | GI50 (NCI-H226) | GI50 (COLO 205) | GI50 (MOLT-4) | GI50 (OVCAR-5) | GI50 (CAKI-1) | GI50 (NCI-H460 [4]) | GI50 (SF-295) | GI50 (SK-OV-3) | GI50 (SNB-75) | GI50 (T47D) | GI50 (NCI-H23)
30.2 µM: GI50 (PC-3)

Cn1c2ccccc2c2c(=O)n(CCCC(=O)O)c3c(-c4ccccc4)nnn3c21
87%: Activity (SF-268 [7])
80%: Activity (MCF7 [5])
95%: Activity (NCI-H460 [6])

CCOC(=O)CCCn1c(=O)c2c3ccccc3n(C)c2n2nnc(-c3ccccc3)c12
110%: Activity (SF-268 [7])
114%: Activity (MCF7 [5])
95%: Activity (NCI-H460 [6])

— ChEMBL document CHEMBL1142436, “Design and synthesis of 4-substituted indolo[3,2-e][1,2,3]triazolo[1,5-a]pyrimidine derivatives with antitumor activity” (2008)
